Laboratory results published in ChEMBL document CHEMBL2380281, “Synthesis of proline analogues as potent and selective cathepsin S inhibitors” (Bioorg Med Chem Lett, 2013).

Experiments:
Cathepsin S = Cathepsin S (Homo sapiens, UniProt P25774); assay: Inhibition of human cathepsin-S
Cathepsin K = target: T1, Cathepsin K (Homo sapiens, UniProt P43235); assay: Inhibition of human cathepsin-K
T1 sequence (P43235 whole entry): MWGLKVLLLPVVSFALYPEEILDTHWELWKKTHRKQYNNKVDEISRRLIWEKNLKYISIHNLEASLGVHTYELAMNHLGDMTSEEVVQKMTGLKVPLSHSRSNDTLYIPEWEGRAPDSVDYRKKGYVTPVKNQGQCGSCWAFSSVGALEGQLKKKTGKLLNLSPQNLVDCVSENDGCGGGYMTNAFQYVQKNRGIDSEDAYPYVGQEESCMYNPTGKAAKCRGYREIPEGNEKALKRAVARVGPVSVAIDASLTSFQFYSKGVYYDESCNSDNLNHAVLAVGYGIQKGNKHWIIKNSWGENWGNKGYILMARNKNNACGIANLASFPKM
How it was run: (§1)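 Human cathepsin B and K activity measured with a SensoLyte 520 cathepsin activity assay kit; LHVS as pan-cathepsin positive control.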

Cathepsin B = Cathepsin B (Homo sapiens, UniProt P07858); assay: Inhibition of human cathepsin-B; how it was run: as §1

Cathepsin S, sequence (P25774 whole entry): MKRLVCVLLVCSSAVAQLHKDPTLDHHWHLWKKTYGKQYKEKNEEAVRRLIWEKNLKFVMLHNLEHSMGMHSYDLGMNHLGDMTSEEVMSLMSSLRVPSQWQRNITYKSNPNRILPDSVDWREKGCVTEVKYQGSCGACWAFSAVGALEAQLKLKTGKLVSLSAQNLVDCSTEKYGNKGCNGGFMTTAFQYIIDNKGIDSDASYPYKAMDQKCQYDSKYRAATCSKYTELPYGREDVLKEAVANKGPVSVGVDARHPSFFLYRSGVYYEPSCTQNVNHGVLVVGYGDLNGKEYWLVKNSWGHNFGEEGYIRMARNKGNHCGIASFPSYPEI

Row | IC50 (Cathepsin S) [nM] | IC50 (Cathepsin K) [nM] | IC50 (Cathepsin B) [nM] | SMILES
1 | 2.4 |  |  | CCC(NC(=O)[C@@H]1C[C@@H](S(=O)(=O)c2ccccc2)CN1C(=O)C(C)C)C(=O)c1nc2ccccc2o1 (stereo partly specified)
2 | 2.3 |  |  | CCC(NC(=O)[C@@H]1C[C@@H](S(=O)(=O)c2ccccc2Cl)CN1C(C)=O)C(=O)c1nc2ccccc2o1 (stereo partly specified)
3 | 3.2 |  |  | CCC(NC(=O)[C@@H]1C[C@@H](S(=O)(=O)c2ccc(-n3cccn3)cc2)CN1C(C)=O)C(=O)c1nc2ccccc2o1 (stereo partly specified)
4 | 3.5 |  |  | CCC(NC(=O)[C@@H]1C[C@@H](S(=O)(=O)c2ccccc2)CN1C(=O)c1cccnc1)C(=O)c1nc2ccccc2o1 (stereo partly specified)
5 | 4.3 |  |  | CC[C@@H](NC(=O)[C@@H]1C[C@@H](S(=O)(=O)c2ccccc2)CN1C(C)=O)C(=O)c1nc2ccccc2o1
6 | 3.1 |  |  | CCC(=O)N1C[C@H](S(=O)(=O)c2ccccc2)C[C@H]1C(=O)NC(CC)C(=O)c1nc2ccccc2o1 (stereo partly specified)
7 | > 100 |  |  | CC(=O)N1C[C@H](S(=O)(=O)c2ccccc2)C[C@H]1C(=O)NC(Cc1ccccc1)C(=O)c1nc2ccccc2o1 (stereo partly specified)

Second part, the compound before the results:

Row | SMILES | IC50 (Cathepsin S) [nM] | IC50 (Cathepsin K) [nM] | IC50 (Cathepsin B) [nM]
8 | CCC(NC(=O)[C@@H]1C[C@@H](S(=O)(=O)c2ccccc2)CN1S(C)(=O)=O)C(=O)c1nc2ccccc2o1 (stereo partly specified) | 3.5 |  | 
9 | CCC(NC(=O)[C@@H]1C[C@@H](S(=O)(=O)c2ccccc2)CN1C(=O)N1CCCC1)C(=O)c1nc2ccccc2o1 (stereo partly specified) | 3.7 |  | 
10 | CCC(NC(=O)[C@@H]1C[C@@H](S(=O)(=O)c2ccccc2)CN1C(=O)c1ccccc1)C(=O)c1nc2ccccc2o1 (stereo partly specified) | 3 | > 10000 | > 10000
11 | CCC(NC(=O)[C@@H]1C[C@@H](S(=O)(=O)c2ccccc2)CN1C(=O)C(F)(F)F)C(=O)c1nc2ccccc2o1 (stereo partly specified) | 2.7 |  | 
12 | CCC(NC(=O)[C@@H]1C[C@@H](S(=O)(=O)CC)CN1C(C)=O)C(=O)c1nc2ccccc2o1 (stereo partly specified) | > 100 |  | 
13 | CCC(NC(=O)[C@@H]1C[C@@H](S(=O)(=O)c2ccccc2)CN1C(=O)c1ccc(-c2ccccc2)cc1)C(=O)c1nc2ccccc2o1 (stereo partly specified) | 4.1 | > 10000 | > 10000
14 | CC(C)C[C@@H](NC(=O)N1CCOCC1)C(=O)N[C@@H](/C=C/S(=O)(=O)c1ccccc1)CCc1ccccc1 | 1.9 | 4 | 3
15 | CCC(NC(=O)[C@@H]1C[C@@H](S(=O)(=O)c2ccccc2)CN1C(=O)CCOC)C(=O)c1nc2ccccc2o1 (stereo partly specified) | 3.3 |  | 
